GI, inhibition and IC50 data for five molecules are collected here from ChEMBL document CHEMBL5696444 (Nat Commun, 2017).

One assay deals with HCT-116. The experiment in a line: Cytotoxicity against human HCT-116 cells assessed as inhibition of cell viability incubated for > 24 hrs. In kind it is functional.
Assay [1] addresses Dual specificity protein kinase CLK1 (Homo sapiens) (UniProt P49759). As to the kind of experiment: Inhibition of CLK (unknown origin) in human HCT-116 cells assessed as SRSF4 level at 10 uM incubated for 6 hrs by immunoblot analysis. In kind it is cell-based. The gist of the method: (§1)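 HCT116 cells were exposed to compound for 3 or 6 h, then lysed in 1× SDS sample buffer (0.16% SDS, Tris-HCl pH 6.8) and boiled 5 min. Lysates were run on 5–15% or 4–12% gradient gels and transferred to nitrocellulose or PVDF. Membranes were blocked in 5% milk or 3% BSA/TBS-T and probed overnight at 4 °C with anti-SR protein (16H3) or anti-phospho-SR (1H4, 1/1000), with GAPDH as loading control.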
Background: In western blotting, separated proteins are transferred to a membrane and probed.

Assay [2] has the same target. The experiment in a line: Inhibition of CLK (unknown origin) in human HCT-116 cells assessed as SRSF6 level at 10 uM incubated for 6 hrs by immunoblot analysis. In kind it is cell-based. The gist of the method:
as §1

Assay [3] shares this target. As to the kind of experiment: Inhibition of CLK (unknown origin) in human HCT-116 cells assessed as phospho SR level at 10 uM incubated for 6 hrs by immunoblot analysis. In kind it is cell-based. The gist of the method: as §1
Assay [4] has the same target. As to the kind of experiment: Inhibition of CLK (unknown origin) in human HCT-116 cells assessed as SRSF1 level at 10 uM incubated for 6 hrs by immunoblot analysis. In kind it is cell-based. The gist of the method: as §1
Assay [5] has as its target Dual specificity protein kinase CLK2 (Homo sapiens, UniProt P49760). The experiment in a line: Inhibition of N-terminal FLAG-tagged human CLK2 using ULight MBP peptide as substrate incubated for 10 mins in presence of ATP incubated for 45 mins by LANCE Ultra kinase assay. A general note: Time-resolved FRET reads energy transfer from a long-lived donor to a nearby acceptor.

The source made the active and inactive calls. The calls are words filed in the database; no cut-off is given here. Where only a bound is given, the exact number is not on record here.

Chain of Dual specificity protein kinase CLK2 (P49760 whole entry): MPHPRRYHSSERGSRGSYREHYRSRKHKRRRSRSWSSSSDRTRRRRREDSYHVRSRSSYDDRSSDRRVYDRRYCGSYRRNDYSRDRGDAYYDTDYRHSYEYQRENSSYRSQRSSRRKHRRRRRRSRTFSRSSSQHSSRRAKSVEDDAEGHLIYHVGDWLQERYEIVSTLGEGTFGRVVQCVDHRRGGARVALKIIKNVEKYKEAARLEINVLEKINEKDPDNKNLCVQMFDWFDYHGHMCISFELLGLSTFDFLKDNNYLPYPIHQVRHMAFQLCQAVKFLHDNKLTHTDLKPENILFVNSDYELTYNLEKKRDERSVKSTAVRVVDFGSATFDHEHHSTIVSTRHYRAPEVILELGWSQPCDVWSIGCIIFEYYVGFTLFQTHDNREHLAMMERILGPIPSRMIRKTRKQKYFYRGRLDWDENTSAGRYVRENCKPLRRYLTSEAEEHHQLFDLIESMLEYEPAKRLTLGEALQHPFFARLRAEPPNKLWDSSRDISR
Chain of Dual specificity protein kinase CLK1 (Homo sapiens) (P49759 whole entry, looked up): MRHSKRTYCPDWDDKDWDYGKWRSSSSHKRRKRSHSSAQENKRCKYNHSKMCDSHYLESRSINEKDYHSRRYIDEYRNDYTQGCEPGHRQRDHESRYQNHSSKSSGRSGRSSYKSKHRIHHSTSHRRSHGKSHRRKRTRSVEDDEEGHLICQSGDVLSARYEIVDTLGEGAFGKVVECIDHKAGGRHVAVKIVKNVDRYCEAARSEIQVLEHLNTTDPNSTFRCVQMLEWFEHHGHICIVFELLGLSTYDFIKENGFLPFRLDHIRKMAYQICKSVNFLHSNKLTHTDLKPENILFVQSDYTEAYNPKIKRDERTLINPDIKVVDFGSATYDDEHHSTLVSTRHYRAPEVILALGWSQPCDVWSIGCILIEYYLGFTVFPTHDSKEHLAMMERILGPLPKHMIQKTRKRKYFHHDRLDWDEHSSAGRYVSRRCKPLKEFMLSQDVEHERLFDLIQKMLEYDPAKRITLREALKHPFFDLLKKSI

On to `CCOC(=O)c1c(/C(C#N)=C\N)c2ccc(Cl)c(Cl)c2n1C`, for which, in the assay on HCT-116, the GI is greater than 50 µM. For the same molecule, the inhibition entry in assay [1], in assay [2], in assay [3] and in assay [4] was “Active” in each case. Broadly, the IC50 is the point on the concentration scale where inhibition reaches its midpoint. `CC(C)(CCc1nn[nH]n1)c1ccc(C(=O)Nc2cn3cc(C(F)(F)F)ccc3n2)cc1`: the IC50 in assay [5] came out at 360 nM. The same measure, in the same setting: for `CC(C)(CCc1nn[nH]n1)c1ccc(C(=O)Nc2cn3cc(-c4ccncc4)ccc3n2)cc1` the value was 50 nM.

Take `CCN1CCN(C(=O)C(C)(C)c2ccc(C(=O)Nc3cn4cc(-c5ccncc5)ccc4n3)cc2)CC1`: the IC50 in assay [5] is 15 nM. Consider `CC(C)(C(=O)N1CCNCC1)c1ccc(C(=O)Nc2cn3cc(-c4ccncc4)ccc3n2)cc1`, for which the IC50 in assay [5] came out at 150 nM.
